Wee1 stabilizer: human Wee1 degradation inhibition, primary screen; 220,000 tested, 1.2% active; HeLa Luc-Wee1K328M stability, luciferase luminescence; 100% = proteasome inhibitor MG132 effect; P30291; reporter increase, % at 5 µM;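 active means activation above the mean of all tested compounds plus 3 SD, set per screening run, cut at about 8.8% in these data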;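 further: cells exposed to compound for 20 h before luminescence read; 0% = DMSO alone and 100% = MG132 at 30 µM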
Target sequence (P30291 whole entry K328M): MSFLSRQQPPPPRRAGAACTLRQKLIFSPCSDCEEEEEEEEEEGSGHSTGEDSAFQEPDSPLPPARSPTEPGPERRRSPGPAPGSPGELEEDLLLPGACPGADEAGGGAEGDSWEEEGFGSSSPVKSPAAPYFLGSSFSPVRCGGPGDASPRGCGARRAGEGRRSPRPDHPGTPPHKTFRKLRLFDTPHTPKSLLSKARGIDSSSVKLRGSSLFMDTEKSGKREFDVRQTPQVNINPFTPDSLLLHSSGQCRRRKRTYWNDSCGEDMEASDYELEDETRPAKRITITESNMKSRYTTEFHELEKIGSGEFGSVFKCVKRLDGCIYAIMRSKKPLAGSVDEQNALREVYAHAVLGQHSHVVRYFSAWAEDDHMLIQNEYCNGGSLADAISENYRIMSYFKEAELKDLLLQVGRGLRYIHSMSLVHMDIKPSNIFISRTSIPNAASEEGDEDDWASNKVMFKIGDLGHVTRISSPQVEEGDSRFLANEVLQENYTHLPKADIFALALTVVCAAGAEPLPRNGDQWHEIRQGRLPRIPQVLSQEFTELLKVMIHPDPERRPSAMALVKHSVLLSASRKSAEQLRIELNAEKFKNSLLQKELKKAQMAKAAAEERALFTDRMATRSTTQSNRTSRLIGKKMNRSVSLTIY
Hsp70 act: transcriptional activators of Hsp70; HeLa Hsp70 promoter luciferase reporter, luminescence; scaled: vehicle 0, proteasome-inhibitor control 100%; activation, % at 10 µM; 200,000 tested, 0.04% active; AID 1203;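 active means activation above the mean across all tested compounds plus 3 SD, cutoff set per campaign, cut at about 5.5% in these data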;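 further: 100% = MG132 at 30 µM as the positive control and 0% = DMSO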
Ins promoter up: MIN6 insulin promoter up-regulation | MIN6 insulin promoter-GFP reporter, high-content imaging; stronger effect = higher value | z-score at 5 µM | 190,000 tested, 0.3% active;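 active means z-score above 3 at 5 µM with at least 500 cells counted in the well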
RBBP9 inh: inhibitors of human serine hydrolase RBBP9; inhibition, % at 7.94 µM; recombinant RBBP9, FP-Rh probe fluorescence polarization; O75884; 220,000 tested, 0.2% active;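 active means inhibition above the campaign mean of all tested compounds plus 3 SD, cut at about 14% in these data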;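 further: plate controls were DMSO wells with RBBP9 for no effect and wells lacking RBBP9 protein for full effect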
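Test system – recombinant human RBBP9 · Input – RBBP9 2.5 µM in dispensing solution, pre-mixing · Medium – Tris buffer pH 8.0, NaCl, Pluronic · Schedule – preincubation 30 min plus labeling 45 min at 25 °C · Measured by – fluorescence polarization · Measure – % inhibition · Controls – DMSO and no-protein wells · Replicates – one well per compound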
Mdm2 ligase inh: Mdm2 E3 ligase (human) inhibition; Q00987; cell-based MDM2 ubiquitination luciferase reporter, 2 h; 0 = plate control, 100 = twice control, blank-subtracted; signal enhancement, % at 5 µM; 210,000 tested, 0.11% active;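 active means signal enhancement of 30% or more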;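 further: luminescence tracks abundance of the self-degrading MDM2-luciferase fusion protein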
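Material: stable MDM2–luciferase fusion reporter cells / Quantity: 2000 cells/well / Dosing: single 5 µM compound dose, 0.2% final DMSO / Buffer or medium: DMEM / Schedule: 4 h cell settling then 2 h compound exposure, 37 °C / Detection: luminescence with SteadyLite reagent, 15 min at room temperature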
Insulin prom inh: TRM-6 insulin promoter activity inhibition; TRM-6 cells, insulin promoter-eGFP reporter, imaging; reporter expression induced with tamoxifen; inhibition, % at 2 µM; 130,000 tested, 0.9% active;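 active means inhibition above the mean plus 3 SD, with well images judged a real hit on visual review, cut at about 60% in these data, passing the limit was not always enough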
Wee1 degr conf: confirmation of human Wee1 degradation inhibitors; shares compounds with Wee1 stabilizer; HeLa Luc-Wee1K328M degradation, luminescence; vehicle 0%, proteasome-blocked wells 100%; activation, % at 5 µM; 1,100 tested, 4% active; AID 1410; in the data active means activation above about 8.9%
Numbers without * were called inactive; . = not tested or not shown. An excerpt weighted towards active compounds, which were near 2.2% of everything screened.

SMILES	Wee1 stabilizer	Hsp70 act	Ins promoter up	RBBP9 inh	Mdm2 ligase inh	Insulin prom inh	Wee1 degr conf
O=C(O)c1ccc(NC(=S)Nc2ccccc2)cc1	-1.3	-0.1	-0.45	3.5	-0.5	8.0	.
CC(=O)c1cc(F)ccc1OCC(=O)N1CCN(c2ccc(F)cc2)CC1	-0.2	-0.2	-0.42	-11.1	-9.8	35.7	.
Cn1cccc1/C=C1\SC(=Nc2ccccc2)NC1=O	19.3*	.	0.1	8.7	-6.3	.	13.5*
CC1(OC(=O)CCc2ccccc2)C(=O)C=C2C=C(c3ccc(C#N)cc3)N(C3CCCC3)C=C2C1=O (stereo not given)	.	.	-0.34	.	9.0	.	.
Cc1ccc(N(CC(=O)N/N=C/c2cc(C)n(-c3ccccc3C)c2C)S(C)(=O)=O)cc1	11.5*	-0.3	-0.33	-1.3	0.9	18.2	-0.6
O=C1Nc2ccc(Br)cc2C1(O)Cc1ccccn1 (stereo not given)	-0.3	-0.1	0.21	-7.8	.	13.8	.
CC1(C)Cc2nc3sc4c(SCC(=O)NCc5ccccc5)ncnc4c3cc2CO1	13.5*	0.0	-2.14	-4.9	-18.5	-48.3	0.1
CCNS(=O)(=O)c1ccc(NS(=O)(=O)c2cc(C)ccc2C)cc1	13.1*	0.0	0.66	-9.2	-14.9	-20.9	-0.1
COC(=O)c1c(NC(=O)c2ccc(C)cc2)csc1C	13.0*	.	-0.19	1.2	-15.6	.	4.0
C/C(=N\NC(=O)c1ccccc1)c1ccc(NC(=O)c2cccs2)cc1	12.6*	0.2	0.73	-8.5	-12.6	.	1.1
CCN(CC)CCCN=C(C)C1=C(O)c2ccccc2C1=O	-2.1	.	-1.47	-6.5	-7.0	.	.
CC(=O)O/N=C/c1c(NCc2ccccc2)nc2c(C)cccn2c1=O	12.3*	.	-0.21	-12.5	7.4	.	2.2
O=C(O)CCn1nnc(-c2ccccc2)n1	-2.5	-0.2	-1.12	0.9	0.5	33.3	.
O=C(Nc1c2c(nc3ccccc13)CCCC2)c1ccccc1Cl	0.5	-0.3	-0.02	-1.9	-14.8	-17.6	.
COc1ccc(C2CC(c3ccc4ccccc4c3)=NN2C(=O)COC(=O)C2CCC(=O)N2)cc1 (stereo not given)	14.2*	0.2	-0.49	-0.6	-8.2	.	7.9
O=C(OCC(=O)c1ccccc1Cl)c1cnccn1	12.2*	-0.1	-0.28	0.5	-60.5	-100.0	-5.8
Cc1cc(NC(=O)COC(=O)C(Cc2ccccc2)NC(=O)c2ccco2)no1 (stereo not given)	21.5*	-0.3	1.73	-4.8	-31.5	12.9	-2.4
CCc1n[n+](CC(=O)c2ccccc2)c(N)s1	2.2	-0.6	0.8	-1.4	-77.3	.	.
CCn1c(=O)c2cc(C(=O)N3CCN(C)CC3)sc2c2ccccc21	8.4	-0.4	-0.58	-3.1	17.8	.	.
Cc1cc(C)n2nc(-c3ccc(F)cc3)nc2n1	15.9*	0.5	0.14	1.3	-1.4	0.0	2.3
O=S1(=O)N=C(Nc2ccc(N3CCOCC3)c(Cl)c2)c2ccccc21	11.0*	0.6	.	-6.3	-7.1	0.0	5.8
COc1ccc(-n2nc3cc(C)c(NC(C)=O)cc3n2)cc1	11.9*	-0.5	-0.23	-5.5	-55.6	.	-4.3
COc1ccc(NC(=O)CN2CCC(NC(=O)C3CCCCC3)CC2)cc1	14.8*	-0.1	-0.39	-8.2	-15.7	0.0	0.6
O=C(NCc1ccccc1)NC1CC2CCC(C1)N2Cc1ccco1 (stereo not given)	-0.3	-0.2	.	8.0	-6.3	.	.
OCCC1CN(Cc2cccn2-c2nccs2)CCN1Cc1ccc(F)c(F)c1 (stereo not given)	-2.8	-0.3	-1.29	-5.9	-8.8	.	.
SMILES	Wee1 stabilizer	Hsp70 act	Ins promoter up	RBBP9 inh	Mdm2 ligase inh	Insulin prom inh	Wee1 degr conf
Cc1ccc(NC2=CC(=O)CC(c3ccc(Cl)cc3)C2)cc1 (stereo not given)	14.8*	-0.5	-0.41	-6.2	-14.2	.	1.2
COc1ccc(CNC(=O)C2CCCN(S(=O)(=O)c3cc(C)ccc3OC)C2)cc1 (stereo not given)	-4.9	-0.4	0.25	-6.0	4.5	-19.5	.
Cc1ccc(-c2nc(=S)c3c(n2Cc2ccco2)CC(C)(C)OC3)cc1	12.7*	-0.7	2.19	-11.8	0.4	53.9	0.6
COc1ccc(/C=C/C(=O)NC(=S)N2CCN(c3ccccc3OC)CC2)cc1	11.5*	.	0.08	-6.7	-5.3	.	5.2
CCCCC(=O)Nc1ccc(NC(=O)c2ccccc2[N+](=O)[O-])cc1OC	-0.9	-0.2	-0.1	2.7	0.3	20.5	.
Nc1nnc(-c2ccc(F)cc2)s1	-0.3	-0.5	1.02	-3.6	-1.1	7.7	.
COc1ccc(N(CC(=O)Nc2c(C)n(C)n(-c3ccccc3)c2=O)S(=O)(=O)c2ccc(F)cc2)cc1	13.2*	-0.5	0.3	3.4	-7.3	4.8	-0.4
C/C(Cc1ccccc1)=N/NC(=O)CNC(=O)C(c1ccccc1)c1ccccc1	11.5*	.	0.76	4.4	-97.7	.	-3.1
CCCOc1ccc(N2C(=O)CC(N3CCN(c4ccccc4OC)CC3)C2=O)cc1 (stereo not given)	-0.5	0.2	-0.02	-9.3	-14.8	.	.
COc1ccccc1Cn1c(=O)c2ccccc2n2c(SCc3csc(C)n3)nnc12	0.8	0.1	0.28	0.7	18.4	.	.
CCCS(=O)(=O)N1CCC(C(=O)N2CCCC2)CC1	0.7	-0.1	0.48	-6.8	-8.6	21.3	.
COc1ccc(C2CC(c3ccc(C)o3)=NN2C(C)=O)cc1 (stereo not given)	11.8*	0.1	-0.12	8.5	-12.9	46.7	1.2
O=C(NN1CCOCC1)c1cc(-c2cccs2)nc2ccccc12	1.0	-0.3	0.46	-6.1	-1.9	-57.1	.
O=c1[nH]cc(O)c(=O)[nH]1	1.1	.	-0.08	-0.3	-11.9	.	.
Cc1cc(C)n(CCN(C)Cc2nc(Cc3ccccc3F)no2)n1	10.9*	-0.2	0.62	3.5	13.0	6.7	0.1
Cn1c(CNC(=O)c2ccco2)nnc1SCC(=O)Nc1cccc(Br)c1	1.1	0.3	0.66	-6.9	-8.7	61.5	.
CC(=O)Nc1ccc(N2CCCCC2)cc1	11.9*	-0.1	-0.21	-3.6	-7.9	-5.7	2.0
COc1cc(OC)cc(C(=O)NC2CCSC2=O)c1 (stereo not given)	11.5*	-0.2	0.19	-0.4	-9.4	17.6	0.3
Cc1ccc(C(=O)O/N=C(\N)c2cccc([N+](=O)[O-])c2)cc1	-1.1	0.6	1.92	5.4	-16.6	-10.0	.
Fc1cccc(NC(=S)NCc2cccnc2)c1	1.8	-0.2	0.44	-5.9	-11.4	.	.
Cc1ccc(Nc2nc(-c3ccncc3)cs2)cc1	18.3*	-0.1	0.13	3.5	-10.9	-11.1	7.5
Cc1ccc(C)c2[nH]c(=O)c(CN(CCN3CCOCC3)Cc3nnnn3CC3CCCO3)cc12 (stereo not given)	-1.3	-0.1	-0.45	1.6	-1.1	-18.2	.
Cc1cc(C)nc(SCNC(=O)c2ccc(F)cc2)n1	1.6	0.1	0.72	5.5	18.3	54.5	.

Screening results as filed in PubChem BioAssay.
